SUMO1-SIM PPI: modulators of human SUMO1-mediated protein-protein interactions; P63165; SUMO1 binding to a labelled peptide, TR-FRET, 1 h; inhibition, % at 20 µM; 0.33% of 360,000 active; in the data active = inhibition above about 37%
Target sequence (P63165 whole entry, looked up): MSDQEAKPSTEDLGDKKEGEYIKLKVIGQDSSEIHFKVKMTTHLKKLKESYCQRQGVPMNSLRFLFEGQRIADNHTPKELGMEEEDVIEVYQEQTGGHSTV
LMPTP block: LMPTP (human) inhibition. P24666. recombinant LMPTP-A, OMFP fluorogenic substrate, fluorescence intensity. inhibition, % at 20 µM. 0.22% of 360,000 active. AID 651560;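 active = compounds that cut the enzyme signal by at least half of the control window in the single-dose screen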;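 note: plate controls were DMSO wells with enzyme plus substrate for no effect and substrate without enzyme for full effect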
Target sequence (P24666 whole entry, looked up): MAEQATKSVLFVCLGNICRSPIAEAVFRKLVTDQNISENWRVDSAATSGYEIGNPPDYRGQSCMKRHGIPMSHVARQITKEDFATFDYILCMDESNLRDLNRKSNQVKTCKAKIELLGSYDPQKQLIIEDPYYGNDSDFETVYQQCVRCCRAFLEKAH
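Test system – LMPTP-A enzyme · Amount – LMPTP-A at 0.625 nM final in the reaction · Buffer or medium – Bis-Tris pH 6.0, DTT, detergent · Reagent – OMFP 400 µM · Doses – single 20 µM dose · Schedule – reaction 50 min, room temperature, dark · Detection – fluorescence intensity of OMFP turnover product · Evaluation – percent inhibition versus substrate-only and uninhibited controls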
STEP block: STEP (human) phosphatase inhibition; P54829; recombinant STEP, OMFP fluorogenic substrate, fluorescence; inhibition, % at 20 µM; 0.25% of 360,000 active;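 active = inhibition at 20 µM, scaled per plate between control wells, above about 37%, limit read from the data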;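 note: 0% = DMSO with enzyme and substrate and 100% = substrate only without enzyme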
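Assay system: isolated STEP enzyme. Buffer or medium: pH 6.0 Bis-Tris with DTT and Tween 20. Also added: fluorogenic phosphatase substrate OMFP at 25 µM final. Dosing: 20 µM, 1% DMSO. Timing: 20 min reaction, room temperature, in the dark. Measured by: fluorescence intensity, excitation 480 nm, emission 540 nm. Evaluation: normalized % inhibition.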
Scp1 inh: inhibitors of human Scp-1 phosphatase | Q9GZU7 | Recombinant Scp1, phosphopeptide, malachite green phosphate absorbance | inhibition, % at 20 µM | 0.88% of 340,000 active | AID 493091;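 active = inhibition above about 50% at 20 µM, limit read from the data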;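 note: plate controls were DMSO wells with enzyme for no effect and wells lacking enzyme for full effect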
Target sequence (Q9GZU7 76-261 limits assumed): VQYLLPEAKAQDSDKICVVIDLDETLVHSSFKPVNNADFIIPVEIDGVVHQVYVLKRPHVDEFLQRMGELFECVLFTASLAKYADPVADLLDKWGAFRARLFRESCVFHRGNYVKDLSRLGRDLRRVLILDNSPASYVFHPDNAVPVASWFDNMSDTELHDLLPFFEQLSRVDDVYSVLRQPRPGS
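Incubation: 45 min enzyme reaction at room temperature / System: truncated SCP-1 phosphatase (76-261aa) / Reagent: Phospho 17-mer peptide substrate / Buffer or medium: Acidic Tris acetate buffer with magnesium and detergent / Signal: absorbance at 630 nm / Doses: one concentration, 20 µM, with 1.0% DMSO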
DNMT1 inh: DNMT1 (human) enzyme inhibition. P26358. DNMT1 molecular beacon, Hinp1I cleavage, fluorescence. inhibition (reported as % activation of signal), % at 10 µM. 0.83% of 360,000 active; in the data active = inhibition above about 50%
DNMT1 inh conf: confirmation of human DNMT1 inhibitors; DNMT1 molecular beacon HinP1I cleavage, fluorescence; inhibition, % at 10 µM; 8% of 2,300 active; shares compounds with DNMT1 inh;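 active = average inhibition of at least 30% in the single-concentration confirmation test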
DNMT1 interf: counter-screen for DNMT1 inhibitors: spectral interference; DNMT1 molecular beacon spectral interference counterscreen, fluorescence 485/520; activation (fluorescence interference), % at 10 µM; 1% of 2,300 active; shares compounds with DNMT1 inh;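 active = activation of at least 30% at 10 µM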;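 note: DNMT1 catalytic domain with a HinP1I cleavage step and a FAM/dabcyl DNA beacon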
* marks the source's active call; other numbers are inactive results; · = no result given. Hits are enriched below; roughly 1.7% of the tested compounds scored in any of these assays.

SMILES	SUMO1-SIM PPI	LMPTP block	STEP block	Scp1 inh	DNMT1 inh	DNMT1 inh conf	DNMT1 interf
Cc1ccccc1CC(=O)NCCN1CCCCC1	-2	-2	-2	23	80*	0	3
Cc1ccc(NC(=O)c2noc3c2CCC3)cc1C	8	9	12	78*	95*	9	-2
CCC(CC)C(=O)N(C)c1c(C)nc2c(OCc3ccccc3C)cccn12	-4	1	0	·	68*	0	0
CCN(CC)c1ccc(S(=O)(=O)N2CCOCC2)cc1NC(=O)CN1CCN(Cc2ccccc2)CC1	3	-1	3	-9	58*	0	4
O=P(CCO)(c1ccccc1)c1ccccc1	1	0	0	-5	-1	·	·
O=C(O)C1CCN(c2ncccn2)CC1	-1	0	-3	4	81*	2	2
CC1=NOC(=O)/C1=C\c1ccc(-c2cc(Cl)ccc2Cl)o1	48*	0	1	11	81*	4	-8
O=C(Nn1cnnc1)c1ccc(F)cc1	-2	-2	0	-1	1	·	·
O=C(OCc1cc(=O)n2ccsc2n1)c1ccccc1NCCO	11	4	5	59*	59*	4	3
CC(C)Oc1ccc(S(=O)(=O)N2CCOCC2)cc1NC(=O)Cc1c(F)cccc1Cl	1	1	1	-4	90*	1	2
C[C@H](CO)N1C[C@H](C)[C@@H](CN(C)Cc2ccncc2)Oc2c(NC(=O)c3ccncc3)cccc2C1=O	4	-2	-1	-8	4	·	·
ClCCn1cnc2c(SCc3ccccc3)ncnc21	-4	1	-2	-10	-1	·	·
Cc1ccc(S(=O)(=O)/N=C2\C=C(Nc3cccc(C(=O)O)c3)C(=O)c3ccccc32)c(C)c1	33	7	4	-4	43	·	·
CCOC(=O)c1[nH]c2c(c1C)C(=O)CC(c1ccco1)C2 (centres undefined)	13	37	0	64*	51*	7	6
CC[n+]1cccc(-c2nc3ccccc3s2)c1	-21	-1	-3	4	2	·	·
O=S1(=O)CC(N2CCN(CC3CC3)CC2)CN1CCc1ccccc1 (centres undefined)	5	-2	0	·	12	·	·
COc1ccc(C(=O)c2sc(Nc3ccccc3)nc2N)cc1	-4	2	2	-2	89*	2	5
Nc1nnc(SCC(=O)Nc2cccc(S(N)(=O)=O)c2)s1	-2	0	2	5	92*	3	4
O=S1(=O)CC(N2CCSCC2)CN1Cc1cn(Cc2ccc(C(F)(F)F)cc2)nn1 (centres undefined)	-3	1	·	·	·	·	·
Cc1ccc(S(=O)(=O)N2C3CCCCC3O[C@H]2CC(=O)c2cccc3ccccc23)cc1 (some centres undefined)	1	1	·	·	·	·	·
CCc1ccc(NC(=O)C2CCN(S(=O)(=O)c3c(C)noc3C)CC2)cc1	0	2	-1	-10	1	·	·
N#CCSc1nnc(-c2ccc(F)cc2)n1N	3	-2	-1	-1	92*	5	4
CC(=O)OCCCCCCCCCCC[N+]1(C)CCCCC1	0	0	-1	45	-1	·	·
O=C(Nc1ccc2oc(-c3ccncc3)nc2c1)c1ccco1	23	4	2	46	-1	·	·
Cc1ccc(/C=C2/Sc3ccc(C(=O)N4CCN(c5ccccn5)CC4)cc3NC2=O)cc1	-5	7	0	6	-5	·	·
SMILES	SUMO1-SIM PPI	LMPTP block	STEP block	Scp1 inh	DNMT1 inh	DNMT1 inh conf	DNMT1 interf
CC(=O)c1c2c3c(cccc3n(C)c1=O)C(=O)c1ccccc1-2	·	·	·	34	·	·	·
O=C(CCl)NN1C(=O)NC(c2ccccc2)(c2ccccc2)C1=O	-2	-3	-2	-5	-1	·	·
CC(C)n1cnc2c(Nc3ccc(C(=O)O)cc3)nc(Cl)nc21	6	-1	3	-11	6	·	·
CCOC(=O)c1c(C)[nH]c(C(=O)OCC(=O)Nc2cc(C)c(Cl)cc2OC)c1C	-1	0	3	-5	60*	1	-4
Cc1ccnc(NC(=O)COC(=O)C23CC4CC(CC(C4)C2)C3)n1	14	1	4	16	70*	11	1
COc1ccc(NC(=S)N2CCC(C(=O)c3ccc(C)cc3)CC2)cc1	5	1	3	-2	81*	2	3
Cc1ccc(OCC(=O)Nc2ccc(-c3nc4ncccc4o3)cc2)c(C)c1	4	12	-2	5	55*	4	4
COCCn1c2nc(=O)n(-c3ccccc3)c(=O)c-2nc2ccccc21	-28	-5	-79	·	99*	46*	72*
Cc1ccc(OCC(=O)Nc2nnc(S(=O)(=O)N3CCCCCC3)s2)cc1	6	-1	2	-3	7	·	·
Cc1ccc2oc(-c3ccc(C)c(NC(=S)NC(=O)c4cccs4)c3)nc2c1	2	0	2	-2	51*	0	-2
CN(C)S(=O)(=O)N(CC(=O)N(Cc1ccccc1)Cc1ccccc1)c1ccccc1	1	13	7	39	56*	3	4
Cc1nn(Cc2ccccc2)c(C)c1NC(=O)CSc1nc(C2CC2)nc2c1cnn2-c1ccccc1	1	0	0	9	58*	5	-5
COc1ccc(/C=N/NC(=O)c2cccc([N+](=O)[O-])c2)c2ccccc12	3	-1	3	-4	51*	0	-3
O=C(O)C1Cc2ccccc2CN1C(=O)COc1ccc(Cl)cc1Cl (centres undefined)	12	-2	1	30	6	·	·
CCN(C(=O)CSc1nnc(NCCOC)s1)c1c(N)n(Cc2ccccc2)c(=O)[nH]c1=O	-3	0	-2	-6	2	·	·
O=c1c(-c2c(O)cc(O)c3c(=O)cc(-c4ccc(O)cc4)oc23)c(-c2ccc(O)cc2)oc2cc(O)cc(O)c12	50*	15	-3	53*	93*	12	7
COc1cc(CCNC(=O)c2cnn3ccccc23)cc(OC)c1OC	0	0	1	-13	80*	1	0
O=[N+]([O-])c1ccc(/C=N/NC(=S)Nc2ccc(Cl)cc2Cl)s1	9	13	4	12	60*	5	-3
Cc1cc(N2CCOCC2)ccc1/C=C1\NC(=O)N(CC(=O)Nc2ccc(F)cc2)C1=O	-14	1	0	1	-5	·	·

Screens deposited in PubChem BioAssay by Sanford-Burnham Center for Chemical Genomics.
